The values that follow come from PubChem BioAssay AID624363 (Broad Institute, 2012).

For orientation: AC50 means the midpoint of the concentration-response curve, whichever way the signal moves.

Where “and” joins values, the source holds several entries; their conditions need not be identical. Identical values can stand only once.

This assay relates to SK-MEL-5 TRPM1 promoter luciferase reporter, 24 h. Put plainly: MITF transcriptional activity inhibition, TRPM1 luciferase – cell-based, SK-MEL-5, dry powder, set 5, dose response (AID 624363). The procedure, abridged:
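Assay system: SK-MEL-5 TRPM1 promoter luciferase reporter cells | Input: 2000 reporter cells per well | Doses: Test compounds added by pin transfer | Timing: 24 h compound treatment, 37 °C | Measured by: SteadyGlo luminescence | Controls: Parthenolide at 27 µM as positive control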
Consider `COC1=C(NS(=O)(=O)c2ccccc2)C(=O)c2ccccc2C1=O`, for which the AC50 was 4.93 µM.

Take `CCN1CCN(C2=C(NC(=O)c3ccc(Br)cc3)C(=O)c3ccccc3C2=O)CC1`: the half-maximal activity concentration (AC50) is 0.845 µM.

Regarding `COc1ccc(C2=C(NC(=O)c3cccc(Cl)c3)C(=O)c3ccccc3C2=O)cc1`, the AC50 is 11 µM.

Take `O=C1C(NS(=O)(=O)c2ccc(Br)s2)=C(N2CCCCC2)C(=O)c2ccccc21`: the concentration at half-maximal activity (AC50) is 23.3 µM.

Take `CN1CCN(C2=C(NC(=O)c3ccccc3)C(=O)c3ccccc3C2=O)CC1`: the AC50 is 1.04 µM.

As for `O=C(NC1=C(N2CCOCC2)C(=O)c2ccccc2C1=O)c1ccccc1`, the AC50 is 8.05 µM.

On to `C=CCNC1=C(NCCCN(CC)CC)C(=O)c2ccccc2C1=O`, for which the AC50 is 4.6 µM.

With `COc1ccc(C(=O)NC2=C(c3ccccc3)C(=O)c3ccccc3C2=O)cc1`, the AC50 was 14.4 µM.

As to `CCN1CCN(C2=C(NS(=O)(=O)c3cccs3)C(=O)c3ccccc3C2=O)CC1`, the AC50 is 2.96 µM.

`O=C1C(NS(=O)(=O)c2cccs2)=C(c2ccccc2)C(=O)c2ccccc21`: the concentration at half-maximal activity (AC50) is 10.5 µM.

For the compound `O=C1C(NS(=O)(=O)c2ccccc2)=C(N2CCCCC2)C(=O)c2ccccc21`, the AC50 was 22.2 µM.

As for `COc1cccc(C2=C(NC(=O)c3ccccc3)C(=O)c3ccccc3C2=O)c1`, the concentration at half-maximal activity (AC50) was 16.6 µM.

Take `O=C1C(Nc2ccccc2)=C(N2CCCCC2)C(=O)c2ccccc21`: the concentration at half-maximal activity (AC50) is 6.28 µM.

For `NC1=C(c2ccc(OC(F)(F)F)cc2)C(=O)c2ccccc2C1=O`, the half-maximal activity concentration (AC50) is 20.4 µM.

As for `O=C1C=C(Nc2ccccc2)C(=O)c2ccccc21`, the concentration at half-maximal activity (AC50) is 4.02 µM and 5.21 µM.

As to `C=CCNC1=C(NCCN(CC)CC)C(=O)c2ccccc2C1=O`, the half-maximal activity concentration (AC50) was 4.88 µM.

As for `CNC1=CC(=O)c2ccccc2C1=O`, the half-maximal activity concentration (AC50) is 9.17 µM.

Turning to `COc1cccc(-c2cc(C(=O)NC3=C(Cl)C(=O)c4ccccc4C3=O)ccc2OC)c1`, the AC50 was 3.34 µM.

Take `C=CCNC1=C(N2CCN(C)CC2)C(=O)c2ccccc2C1=O`: the AC50 was 3.89 µM.

In the case of `O=C1C(Nc2ccccc2)=C(N2CCOCC2)C(=O)c2ccccc21`, the AC50 was 12.8 µM and 7.07 µM.

For `CN1CCN(C2=C(NS(=O)(=O)c3cccs3)C(=O)c3ccccc3C2=O)CC1`, the half-maximal activity concentration (AC50) was 3.51 µM.

Turning to `C=C1C(=O)OC2C1CC/C(C)=C\CCC1(C)OC21` (centres undefined), the concentration at half-maximal activity (AC50) is 3.51 µM.

As for `O=C(NC1=C(c2ccc(OC(F)(F)F)cc2)C(=O)c2ccccc2C1=O)c1ccccc1F`, the AC50 is 19.9 µM.

In the case of `O=C(NC1=C(Cl)C(=O)c2ccccc2C1=O)c1ccccc1`, the half-maximal activity concentration (AC50) was 0.806 µM.

With `COc1ccc(C2=C(NC(=O)c3ccccc3Cl)C(=O)c3ccccc3C2=O)cc1`, the AC50 was 5.18 µM.

In the case of `CC(=O)NC1=C(c2ccc3c(c2)oc2ccccc23)C(=O)c2ccccc2C1=O`, the concentration at half-maximal activity (AC50) is 2.15 µM.

With `O=C(NC1=C(N2CCSCC2)C(=O)c2ccccc2C1=O)c1ccc(Br)cc1`, the AC50 is 10.1 µM.

`O=C1C=C(NS(=O)(=O)c2ccc(Br)cc2)C(=O)c2ccccc21`: the concentration at half-maximal activity (AC50) is 9.16 µM.

Consider `O=C(NC1=C(c2ccc(OC(F)(F)F)cc2)C(=O)c2ccccc2C1=O)c1ccc(Br)cc1`, for which the AC50 was 25 µM.

Consider `COC1=C(Nc2ccccc2)C(=O)c2ccccc2C1=O`, for which the AC50 was 2.69 µM.

As to `O=C(NC1=C(N2CCSCC2)C(=O)c2ccccc2C1=O)c1ccccc1`, the AC50 was 4.96 µM.

In the case of `O=C(NC1=C(N2CCCCC2)C(=O)c2ccccc2C1=O)c1ccccc1`, the half-maximal activity concentration (AC50) was 23.3 µM.

Turning to `C=CCNC1=C(N2CCCCC2)C(=O)c2ccccc2C1=O`, the AC50 is 0.983 µM.

Regarding `O=C(NC1=C(c2ccccc2)C(=O)c2ccccc2C1=O)c1ccc(Br)cc1`, the AC50 was 24.4 µM.

In the case of `CN1CCN(C2=C(NC(=O)c3ccc(Br)cc3)C(=O)c3ccccc3C2=O)CC1`, the AC50 was 1.14 µM.

For `O=C1C(NS(=O)(=O)c2ccccc2)=C(c2ccccc2)C(=O)c2ccccc21`, the AC50 was 20.5 µM.

For `CCN(CC)CCNC1=C(Nc2ccccc2)C(=O)c2ccccc2C1=O`, the AC50 is 4.88 µM.

Turning to `C=CCNC1=C(NC(=O)c2ccccc2)C(=O)c2ccccc2C1=O`, the half-maximal activity concentration (AC50) is 26.5 µM.

In the case of `O=C1C(Nc2ccccc2)=C(NS(=O)(=O)c2ccccc2[N+](=O)[O-])C(=O)c2ccccc21`, the AC50 was 16.9 µM.

Turning to `NC1=C(NS(=O)(=O)c2ccc(Br)cc2)C(=O)c2ccccc2C1=O`, the AC50 was 8.9 µM.

`O=C(NC1=C(c2ccccc2)C(=O)c2ccccc2C1=O)c1ccco1`: the AC50 was 9.7 µM.

Regarding `COc1ccc(C2=C(NC(C)=O)C(=O)c3ccccc3C2=O)cc1`, the concentration at half-maximal activity (AC50) is 4.84 µM.

Regarding `COc1ccc(C2=C(NC(=O)c3cccc(OC)c3)C(=O)c3ccccc3C2=O)cc1`, the concentration at half-maximal activity (AC50) is 6.98 µM.

`Cc1ccc(C(=O)NC2=C(c3ccc(OC(F)(F)F)cc3)C(=O)c3ccccc3C2=O)o1`: the half-maximal activity concentration (AC50) is 13.4 µM.

`O=C1C(NS(=O)(=O)c2ccc(Br)cc2)=C(N2CCCCC2)C(=O)c2ccccc21`: the AC50 is 27.7 µM.

Take `NC1=C(NC(=O)c2ccccc2)C(=O)c2ccccc2C1=O`: the AC50 is 4.08 µM.

Take `Cc1ccc(C(=O)NC2=C(c3ccccc3)C(=O)c3ccccc3C2=O)o1`: the AC50 is 3.23 µM.

On to `C=CCNC1=C(NS(=O)(=O)c2ccc(Br)cc2)C(=O)c2ccccc2C1=O`, for which the half-maximal activity concentration (AC50) is 11.9 µM.

As for `C=CCNC1=C(NCCCN2CCOCC2)C(=O)c2ccccc2C1=O`, the AC50 is 13.9 µM.

Turning to `CCN1CCN(C2=C(Nc3ccccc3)C(=O)c3ccccc3C2=O)CC1`, the AC50 is 0.809 µM.

`Cc1nc2ccccc2n1/N=C/c1ccc([N+](=O)[O-])s1`: the concentration at half-maximal activity (AC50) was 4.34 µM.

As for `O=C1C(NS(=O)(=O)c2ccc(Br)cc2)=C(N2CCOCC2)C(=O)c2ccccc21`, the AC50 is 14.4 µM.

On to `C=CCNC1=C(NS(=O)(=O)c2cccs2)C(=O)c2ccccc2C1=O`, for which the concentration at half-maximal activity (AC50) was 14.2 µM.

For `CCN1CCN(C2=C(NC(=O)c3ccccc3)C(=O)c3ccccc3C2=O)CC1`, the AC50 was 0.783 µM.

With `CC(=O)NC1=C(c2ccccc2)C(=O)c2ccccc2C1=O`, the concentration at half-maximal activity (AC50) is 6.67 µM.

Take `COc1ccc(C(=O)NC2=C(c3ccc(OC(F)(F)F)cc3)C(=O)c3ccccc3C2=O)cc1`: the concentration at half-maximal activity (AC50) is 36.2 µM.

Take `COc1ccc(C2=C(NC(=O)c3ccc(Cl)cc3)C(=O)c3ccccc3C2=O)cc1`: the AC50 was 15.3 µM.

On to `C=CCNC1=C(N2CCN(CC)CC2)C(=O)c2ccccc2C1=O`, for which the AC50 is 4.47 µM.

As for `O=C1C(NS(=O)(=O)c2ccc(Br)s2)=C(N2CCOCC2)C(=O)c2ccccc21`, the AC50 is 15 µM.

For `CCN1c2ccccc2NC2N=C(OC)C(c3ccccc3)C21` (centres undefined), the concentration at half-maximal activity (AC50) is 3.74 µM.

`C=CCNC1=C(Nc2ccccc2)C(=O)c2ccccc2C1=O`: the AC50 is 15.4 µM.

For `CC(=O)N(C)C1=C(N2CCOCC2)C(=O)c2ccccc2C1=O`, the AC50 was 2.45 µM.

In the case of `COC1=C(NS(=O)(=O)c2ccc(Br)cc2)C(=O)c2ccccc2C1=O`, the AC50 was 7.22 µM.

In the case of `C=CCNC1=C(N2CCOCC2)C(=O)c2ccccc2C1=O`, the AC50 was 2.54 µM.

On to `C=CCNC1=C(N2CCSCC2)C(=O)c2ccccc2C1=O`, for which the AC50 is 3.93 µM.

Regarding `O=C1C(NS(=O)(=O)c2cccs2)=C(N2CCCCC2)C(=O)c2ccccc21`, the AC50 is 22.1 µM.

As for `O=C(CNc1cccc2ccccc12)N/N=C/c1ccc([N+](=O)[O-])o1`, the AC50 is 3.64 µM.

For `CC(=O)NC1=C(c2ccc(Oc3ccccc3)cc2)C(=O)c2ccccc2C1=O`, the concentration at half-maximal activity (AC50) is 19.8 µM.

For the compound `COc1ccc(C2=C(NC(=O)c3ccccc3OC)C(=O)c3ccccc3C2=O)cc1`, the AC50 is 23.7 µM.
